Shown are actives, neighbours in structure and some others; about 1.8% of the full set was active somewhere.
CAL PDZ FP-1: CAL PDZ peptide-binding inhibitors, primary screen, biochemical, fluorescence polarization, Cer-tagged CAL PDZ, HTS; 0.02% of 330,000 active; Golgi-associated PDZ and coiled-coil motif-containing protein (Homo sapiens), Q9HD26; inhibition, % at 20 µM; purified CAL PDZ, TMR-peptide fluorescence polarization, 1 h; AID 504414, 2011;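 active means highest replicate inhibition of at least 40%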;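 further: plate controls were DMSO neutral control wells for no effect and unlabeled competitor peptide control wells for full effect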
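System: purified tagged CAL PDZ domain construct (CerCALP). Schedule: 1 h incubation at room temperature before polarization reading. Medium: 25 mM sodium phosphate pH 7.4, 150 mM NaCl, TCEP, IgG, Thesit. Read-out: percent inhibition from loss of millipolarization. Measured by: FP readout, S and P plane fluorescence. Probe or stimulus: fluorescent TMR peptide probe.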
Tn7 DDE FP: inhibitors of Tn7 peptide binding to fibrin DD(E), primary screen, biochemical, fluorescence polarization, human fibrin, Tn7 probe. Fibrinogen beta chain (Homo sapiens), P02675. FP displacement of FITC-Tn7 peptide from fibrin DD(E); 0% = median of compound wells per plate. inhibition, % at 8.3 µM. 0.13% of 370,000 active. AID 720508, 2013;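 active means inhibition above the mean of compounds falling within the control limits plus 3 SD of them, cut at about 14% in these data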;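 further: 0% = plate median of compound wells and 100% = 10 µM Aha-Tn7 peptide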
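Test system: human clot-derived fibrin DD(E) complex / Quantity: 2 µM final DD(E) protein / Incubation: 10 min plus 3 h, room temperature / Measured by: fluorescence polarization / Benchmarks: high control of 10 µM Aha-Tn7 peptide / Replicates: singlicate testing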
CAL PDZ FP-2: untagged CAL PDZ binding inhibitors, primary screen, biochemical, fluorescence polarization, HTS; Golgi-associated PDZ and coiled-coil motif-containing protein (Homo sapiens), Q9HD26; purified CAL PDZ, TMR-peptide fluorescence polarization, 1 h; inhibition, % at 24.9 µM; 0.92% of 300,000 active;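 active means mean inhibition of at least 30% with at least half of replicates also reaching 30%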;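 further: 0% = DMSO neutral control and 100% = excess unlabeled competitor peptide PRC23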
ARNT-TACC3 inh: disruptors of ARNT/TACC3 protein interaction, primary screen, biochemical, AlphaScreen, single concentration; AlphaScreen His-ARNT PAS-B/GST-TACC3 binding, luminescence; TACC3 fragment carries E629A point mutation; inhibition, % at 9.99 µM; AID 623870, 2012; Transforming acidic coiled-coil-containing protein 3 (Homo sapiens), Q9Y6A5; 0.66% of 390,000 active;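 active means mean inhibition of replicates at least 50% and at least half of replicates each reaching 50%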;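 further: 0% = complete ARNT plus TACC3 wells and 100% = ARNT alone without TACC3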
DDE Tn6 FP inh: inhibitors of Tn6 peptide binding to fibrin DD(E), primary screen, biochemical, fluorescence polarization, human fibrin, Tn6 probe; Fibrinogen beta chain (Homo sapiens), P02675; Fibrin DD(E) TRITC-Tn6 fluorescence polarization displacement; inhibition, % at 8.3 µM; 0.21% of 370,000 active;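 active means inhibition above a per-campaign cutoff: mean of compounds within control limits plus 3 SD, cut at about 15% in these data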;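 further: 0% = median of all compound wells on the plate and 100% = blocking peptide control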
GRK2 aptamer HTS: compounds blocking aptamer binding on GRK2 – biochemical, human GRK2, bead flow cytometry, HTS, primary screen; Beta-adrenergic receptor kinase 1 (Homo sapiens), P25098; FAM-aptamer displacement from GRK2; inhibition of aptamer binding, % at 10 µM; 0.59% of 330,000 active; AID 488847, 2010;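 active means inhibition of aptamer binding above 40%, roughly 3 SD of noise, on plates passing a quality check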;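 further: median bead fluorescence of bound FAM aptamer so fluorescent compounds give negative values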
Target sequence (P25098 whole entry, looked up): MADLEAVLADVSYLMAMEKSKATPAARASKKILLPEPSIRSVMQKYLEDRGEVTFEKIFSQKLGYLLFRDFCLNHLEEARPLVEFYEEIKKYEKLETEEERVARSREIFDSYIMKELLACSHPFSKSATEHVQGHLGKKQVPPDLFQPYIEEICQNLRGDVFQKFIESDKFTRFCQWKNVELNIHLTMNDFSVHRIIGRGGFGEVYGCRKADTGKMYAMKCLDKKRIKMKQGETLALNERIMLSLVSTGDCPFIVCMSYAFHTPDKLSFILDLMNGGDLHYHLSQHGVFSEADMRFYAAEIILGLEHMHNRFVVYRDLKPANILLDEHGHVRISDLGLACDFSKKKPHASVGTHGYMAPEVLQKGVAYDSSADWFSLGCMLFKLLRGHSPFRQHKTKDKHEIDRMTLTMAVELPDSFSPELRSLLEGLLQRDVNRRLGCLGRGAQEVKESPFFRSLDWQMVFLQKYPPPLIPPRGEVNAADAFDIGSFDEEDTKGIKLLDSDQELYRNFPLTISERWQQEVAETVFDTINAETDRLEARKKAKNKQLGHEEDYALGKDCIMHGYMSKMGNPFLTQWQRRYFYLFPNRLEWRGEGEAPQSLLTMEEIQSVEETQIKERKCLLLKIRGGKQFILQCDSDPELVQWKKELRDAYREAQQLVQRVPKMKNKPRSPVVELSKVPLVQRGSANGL
* hit, by the source's call.

`CCCN1CCCc2cc(CN)ccc21` gave CAL PDZ FP-1 -1.0, Tn7 DDE FP 4.8, CAL PDZ FP-2 -4.9, ARNT-TACC3 inh 31.9*, DDE Tn6 FP inh 4.8 and GRK2 aptamer HTS 25.0.
`CN(CC(=O)Nc1ccccc1Cl)C(=O)CN1C(=O)NC(c2ccccc2)(c2ccccc2)C1=O` gave CAL PDZ FP-1 -1.5, Tn7 DDE FP 7.8, CAL PDZ FP-2 84.8*, ARNT-TACC3 inh -1.1, DDE Tn6 FP inh 7.5 and GRK2 aptamer HTS 3.0.
Cc1ccccc1-c1ccc2c(c1)O[C@@H](CN(C)C(=O)C1CC1)[C@@H](C)CN([C@@H](C)CO)S2(=O)=O was read as ARNT-TACC3 inh -3.2.
O=C(O)CC(CNC(=O)C1CCCN1C(=O)OCc1ccccc1)c1ccccc1 (stereo not given) was read as Tn7 DDE FP -7.2, CAL PDZ FP-2 74.5*, ARNT-TACC3 inh -5.0, DDE Tn6 FP inh 4.7 and GRK2 aptamer HTS 2.0.
`C/C(CC(=O)Nc1ccc(Br)cc1)=N\NC(=O)Cc1csc(N)n1` gave CAL PDZ FP-1 -0.5, Tn7 DDE FP -4.0, CAL PDZ FP-2 0.6, ARNT-TACC3 inh 0.8 and DDE Tn6 FP inh -4.2.
`COc1ccc(NC(=O)CCNS(=O)(=O)c2ccc3c(c2)CC(C)N3C(=O)C2CC2)cc1` (stereo not given) gave CAL PDZ FP-1 -0.2, Tn7 DDE FP -4.1, CAL PDZ FP-2 33.8*, ARNT-TACC3 inh -1.2, DDE Tn6 FP inh -7.0 and GRK2 aptamer HTS 1.0.
Screening COc1ccccc1OCC(=O)NCCS(=O)(=O)N1CCN(c2ccc(F)cc2)CC1 returned CAL PDZ FP-1 0.2, Tn7 DDE FP -5.5, CAL PDZ FP-2 54.4*, ARNT-TACC3 inh 0.5, DDE Tn6 FP inh 5.3 and GRK2 aptamer HTS 0.0.
COc1ccccc1NC(=O)CCC(=O)Nc1cc(OC)c(NC(=O)c2cccs2)cc1OC was read as CAL PDZ FP-1 -0.4, Tn7 DDE FP 1.9, ARNT-TACC3 inh 26.1*, DDE Tn6 FP inh -0.6 and GRK2 aptamer HTS 1.0.
C[C@H](O)C#Cc1cnc2c(c1)C(=O)N([C@H](C)CO)C[C@@H](C)[C@H](CN(C)CC1CCCC1)O2 was read as ARNT-TACC3 inh -5.7.
`O=c1ccc(-c2nc3ccccc3n2Cc2ccc(Cl)cc2)c[nH]1` gave Tn7 DDE FP -0.2, CAL PDZ FP-2 41.2*, ARNT-TACC3 inh 1.8, DDE Tn6 FP inh 3.1 and GRK2 aptamer HTS 0.0.
Screening CC1=C/C(=C\c2ccc(Br)o2)C(=O)O1 returned CAL PDZ FP-1 -0.8, Tn7 DDE FP 1.3, CAL PDZ FP-2 -0.8, ARNT-TACC3 inh -1.6, DDE Tn6 FP inh 2.5 and GRK2 aptamer HTS 96.0*.
`COC(CNC(=O)CNC(=S)N(Cc1ccccc1)Cc1cccnc1)OC` gave CAL PDZ FP-1 1.2, Tn7 DDE FP -8.1, CAL PDZ FP-2 84.3*, ARNT-TACC3 inh -2.8, DDE Tn6 FP inh -2.3 and GRK2 aptamer HTS 15.0.
Cc1[nH][nH]c(=O)c1C(c1ccc(-c2ccc(Cl)c(Cl)c2)o1)c1c(C)[nH][nH]c1=O was read as CAL PDZ FP-1 -1.3, Tn7 DDE FP 0.4, CAL PDZ FP-2 -3.7, ARNT-TACC3 inh 61.3*, DDE Tn6 FP inh -1.1 and GRK2 aptamer HTS 1.0.
Screening Cc1ccsc1CN1CCC(C(=O)NCc2ccccc2Cl)CC1 returned CAL PDZ FP-1 -1.7, Tn7 DDE FP -4.0, CAL PDZ FP-2 59.3*, ARNT-TACC3 inh 1.2, DDE Tn6 FP inh -6.7 and GRK2 aptamer HTS 1.0.
O=C(CCn1cnnn1)Nc1ccc(Cl)cc1Cl was read as CAL PDZ FP-1 -1.2, Tn7 DDE FP 10.3, CAL PDZ FP-2 86.4*, ARNT-TACC3 inh -5.9, DDE Tn6 FP inh -0.8 and GRK2 aptamer HTS 1.0.
Screening O=[N+]([O-])c1ccc(SCc2ccco2)cc1N1CCOCC1 returned CAL PDZ FP-1 -0.6, Tn7 DDE FP -3.5, CAL PDZ FP-2 45.1*, ARNT-TACC3 inh 6.5, DDE Tn6 FP inh 0.1 and GRK2 aptamer HTS 3.0.
CCN(C(=O)c1cccc(NC(=O)c2ccccc2)c1)C1CCCCC1 was read as CAL PDZ FP-1 -1.2, Tn7 DDE FP -4.6, CAL PDZ FP-2 57.3*, ARNT-TACC3 inh -1.3, DDE Tn6 FP inh -4.6 and GRK2 aptamer HTS 3.0.
For O=C(O)Cn1ncc2ccccc2c1=O the results were CAL PDZ FP-1 -1.8, Tn7 DDE FP 5.5, CAL PDZ FP-2 -1.7, ARNT-TACC3 inh -10.4, DDE Tn6 FP inh 6.5 and GRK2 aptamer HTS 0.0.
COc1ccc2cc(-c3cc(C(=O)OCC(=O)NC4CCS(=O)(=O)C4)c4ccccc4n3)ccc2c1 (stereo not given) was read as CAL PDZ FP-1 -2.3, Tn7 DDE FP -0.1, CAL PDZ FP-2 -2.1, ARNT-TACC3 inh 1.8, DDE Tn6 FP inh 0.3 and GRK2 aptamer HTS 0.0.
Screening CCOc1ccccc1NC(=O)CNS(=O)(=O)c1ccc2nc(C)sc2c1 returned CAL PDZ FP-1 0.1, Tn7 DDE FP 9.3, ARNT-TACC3 inh -11.6, DDE Tn6 FP inh -7.2 and GRK2 aptamer HTS 3.0.
Screening O=C(O)C(NC(=O)C1CCCN1C(=O)OCc1ccccc1)c1ccccc1 (stereo not given) returned CAL PDZ FP-1 -0.4, Tn7 DDE FP 0.7, CAL PDZ FP-2 -1.7, ARNT-TACC3 inh -7.9, DDE Tn6 FP inh -3.2 and GRK2 aptamer HTS 0.0.
For CCCc1nnc(NC(=O)C23CC4CC(CC(C4)C2)C3)s1 the results were CAL PDZ FP-1 -2.8, Tn7 DDE FP -3.4, ARNT-TACC3 inh 2.0, DDE Tn6 FP inh -6.9 and GRK2 aptamer HTS 0.0.
CCc1nnc(NC(=O)c2cccc(NC(=O)C(C)C)c2)s1 was read as CAL PDZ FP-1 -1.3, Tn7 DDE FP 1.3, CAL PDZ FP-2 44.6*, ARNT-TACC3 inh 1.8, DDE Tn6 FP inh -3.9 and GRK2 aptamer HTS 1.0.
CC(C)(C)[C@H]1COC(=O)CCC/C=C/C[C@H](CC(=O)N(CCO)Cc2ccccc2)C(=O)N1 was read as CAL PDZ FP-1 -0.1, Tn7 DDE FP 0.9, CAL PDZ FP-2 -3.0, ARNT-TACC3 inh -10.2, DDE Tn6 FP inh 0.2 and GRK2 aptamer HTS 0.0.
CCOc1cccc(CNc2ccc(O)cc2)c1OCc1ccccc1Cl was read as CAL PDZ FP-1 -0.3, Tn7 DDE FP 3.8, CAL PDZ FP-2 -0.6, ARNT-TACC3 inh 8.1, DDE Tn6 FP inh 16.0* and GRK2 aptamer HTS 2.0.
`O=C(NC(=O)c1ccc(Cl)cc1)Nc1ccc(-c2cnco2)cc1` gave GRK2 aptamer HTS 0.0.
Screening CO[C@@H](CN(C)S(=O)(=O)c1cccc(Cl)c1)[C@@H](C)CN(C(=O)Nc1ccccc1F)[C@@H](C)CO returned ARNT-TACC3 inh 0.5.
For CN(C)c1ccc2c(c1)[C@H]1C[C@@H](CC(=O)NCc3ccccn3)O[C@@H](CO)[C@H]1O2 the results were ARNT-TACC3 inh 7.5.
